Test results from ChEMBL document CHEMBL2331171, “Anti-malarial activity of new N-acetyl-L-leucyl-L-leucyl-L-norleucinal (ALLN) derivatives against Plasmodium falciparum” (Bioorg Med Chem Lett, 2013).
Where a SMILES comes first, the peptide text is derived from it. [ ]: non-standard residue; d: D form. Nle = CCCC[C@H](N)C(=O)O

Legend:
Plasmodium falciparum = experiment: Antimalarial activity against Plasmodium falciparum FCR-3 infected in erythrocytes assessed as reduction in parasitemia after 72 hrs by light microscopic analysis; type: functional, cell-based; details: FCR-3/Gambia
In short: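 P. falciparum FCR3 in erythrocytes exposed to compounds; parasitemia (parasite content of erythrocytes) counted microscopically; concentration giving 50% growth inhibition derived. Mean SD of three independent experiments, each in triplicate.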

[1] = Cytotoxicity against human HeLa cells assessed as growth inhibition after 48 hrs by MTS assay; type: cell-based
[2] = Therapeutic index, ratio of CC50 for human HeLa cells to IC50 for Plasmodium falciparum FCR-3; type: cell-based; details: HeLa cells versus Plasmodium falciparum FCR-3, read-out: Ratio CC50/IC50

CNC(=O)/C=C/[C@H](Cc1ccccc1)NC(=O)[C@@H](CCCNC(=O)OCc1ccccc1)NCc1ccc(OC)cc1
IC50 (Plasmodium falciparum): 16.7 µM
CC50 at 48 h [1]: 461 µM
selectivity ratio [2]: 27.6

CNC(=O)/C=C/C=C/[C@H](Cc1ccccc1)NC(=O)[C@@H](CCCNC(=O)OCc1ccccc1)NC(=O)OC(C)(C)C
IC50 (Plasmodium falciparum): 23.6 µM
CC50 at 48 h [1]: 281 µM
selectivity ratio [2]: 11.9

CCNC(=O)/C=C/[C@H](Cc1ccccc1)NC(=O)[C@@H](CCCNC(=O)OCc1ccccc1)NC(=O)OC(C)(C)C
IC50 (Plasmodium falciparum): > 100 µM
CC50 at 48 h [1]: 2000 µM

CNC(=O)/C=C/[C@H](Cc1ccccc1)NC(=O)[C@@H](CCCNC(=O)OCc1ccccc1)NC(=O)OC(C)(C)C
IC50 (Plasmodium falciparum): 5 µM
CC50 at 48 h [1]: 1060 µM
selectivity ratio [2]: 157

CNC(=O)/C=C/[C@H](Cc1ccccc1)NC(=O)[C@@H](CCCNC(=O)OCc1ccccc1)NCc1cc(OC)cc(OC)c1
IC50 (Plasmodium falciparum): 16.4 µM
CC50 at 48 h [1]: 259 µM
selectivity ratio [2]: 15.8

CNC(=O)/C=C/[C@H](Cc1ccccc1)NC(=O)[C@@H](CCCNC(=O)OCc1ccccc1)NCc1ccccc1
IC50 (Plasmodium falciparum): 15.3 µM
CC50 at 48 h [1]: 253 µM
selectivity ratio [2]: 16.5

CCCC[C@@H](C=O)NC(=O)[C@H](CC(C)C)NC(=O)[C@H](CC(C)C)NC(C)=O (Ac-Leu-Leu-[Nle]-aldehyde)
IC50 (Plasmodium falciparum): 0.64 µM
CC50 at 48 h [1]: 25.1 µM
selectivity ratio [2]: 39.2

CC(C)(C)OC(=O)N[C@H](CCCNC(=O)OCc1ccccc1)C(=O)N[C@H](/C=C/C=C/C(=O)N1CCCC1)Cc1ccccc1
IC50 (Plasmodium falciparum): > 100 µM
CC50 at 48 h [1]: 53.1 µM

CC(C)NC(=O)/C=C/[C@H](Cc1ccccc1)NC(=O)[C@@H](CCCNC(=O)OCc1ccccc1)NC(=O)OC(C)(C)C
IC50 (Plasmodium falciparum): 9.29 µM
CC50 at 48 h [1]: 314 µM
selectivity ratio [2]: 33.8

CC(C)(C)OC(=O)N[C@H](CCCNC(=O)OCc1ccccc1)C(=O)N[C@H](/C=C/C(=O)N1CCCC1)Cc1ccccc1
IC50 (Plasmodium falciparum): 11.4 µM
CC50 at 48 h [1]: 153 µM
selectivity ratio [2]: 13.4

CNC(=O)/C=C/[C@H](Cc1ccccc1)NC(=O)[C@@H](CCCNC(=O)OCc1ccccc1)NC(C)C
IC50 (Plasmodium falciparum): 56.3 µM
CC50 at 48 h [1]: 611 µM
selectivity ratio [2]: 10.8

CNC(=O)/C=C/[C@H](Cc1ccccc1)NC(=O)[C@@H](CCCNC(=O)OCc1ccccc1)NCc1cccc(C)c1
IC50 (Plasmodium falciparum): 5 µM
CC50 at 48 h [1]: 242 µM
selectivity ratio [2]: 48.3

CC(C)(C)OC(=O)N[C@H](CCCNC(=O)OCc1ccccc1)C(=O)N[C@H](/C=C/C=C/C(=O)N1CCCCC1)Cc1ccccc1
IC50 (Plasmodium falciparum): 15.7 µM
CC50 at 48 h [1]: 175 µM
selectivity ratio [2]: 11.2

CN(C)C(=O)/C=C/C=C/[C@H](Cc1ccccc1)NC(=O)[C@@H](CCCNC(=O)OCc1ccccc1)NC(=O)OC(C)(C)C
IC50 (Plasmodium falciparum): > 100 µM
CC50 at 48 h [1]: 117 µM
